Measurements reported in the EternaBench riboswitch data.

Test system: MS2 coat protein
Assay: apparent Kd, MS2 coat protein; higher = weaker binding; RNA-MaP array; FMN 200 µM where present
Procedure, shortened: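 Green signal was scaled to red-channel RNA signal and control-cluster median Fmax, and the apparent Kd was taken as the median of filtered per-cluster binding-curve fits. The binding series used SNAP-549-labelled MS2 coat protein from 0.7 or 1.5 nM, doubling to 3 µM, on designs transcribed by stalled E. coli RNA polymerase on Illumina sequencing-chip clusters. Each series ran without and then with constant ligand in 100 mM Tris-HCl pH 7.5, 80 mM KCl, 4 mM MgCl2, BSA, DTT, yeast tRNA and Tween-20.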

[1] = designed as: OFF switch for flavin mononucleotide, no ligand
[2] = ligand present: flavin mononucleotide, designed as: OFF switch for flavin mononucleotide
[3] = designed as: ON switch for flavin mononucleotide, no ligand
[4] = ligand present: flavin mononucleotide, designed as: ON switch for flavin mononucleotide

| Sequence | apparent Kd [1] | apparent Kd [2] | apparent Kd [3] | apparent Kd [4] |
| --- | --- | --- | --- | --- |
| UUUAUUUAGGCAGGAUAUACAUGUAUAUAUAUUUCUUUAUAUAUUAUUACAUGAGGAUCACCCAUGUAGAAGGGCCUUAUUAUA | 0.0693 µM | 0.0889 µM | – | – |
| UUAAUUAAUUAAUUAUACAUGAGGAUCACCCAUGUAAGUGAUCAGGAUAUCAGCUCGAUUAGAGCUGAGAAGGGAUCCAUGUAA | – | – | 0.109 µM | 0.0813 µM |
| GGUUGUCAUCGUCAUCCUUUCUGUACAUGAGGAUCACCCAUGUAGGAUAUGCUGCUCUCGGUGUGGCAGAAGGGCGUGUGUCUU | 0.0342 µM | 0.0376 µM | – | – |
| UGUCACGUAGUAGGAUAUGACAUGAGGAUCACCCAUGUUAACUCUAACCUCGAGGAUCGUCAUGGUCAGAAGGACUCAGACAAG | 0.209 µM | 0.0759 µM | – | – |
| GCGGGUCCGGAGAAGGGUACCGUGGGUAUGAUACAUGAGGAUCACCCAUGUACAGGAUAUCCGGCAAAGAUGUGGCUAAGAGGG | 0.257 µM | 0.0345 µM | – | – |
| GUUAAGUGAGGAUAUGGUGAGUAGUGCCAGAGCGCUGCUCACCAGAAGGCACAUGAGGAUCACCCAUGUAUAGC | 0.0157 µM | 0.0315 µM | – | – |
| GGAUAGGACAGAGGAUAUACCUGCUAGAGAUACUAGCAAAAUUUCCUCACAUGAGGAUCACCCAUGUAGAAGGCUGUCCUAUCG | 0.00845 µM | 0.109 µM | – | – |
| GUGGUCAGACAUGAGGAUCACCCAUGUGGAAUAAAUAACAGACAGGAUAUCCAAUAUAGGAUAUAGGAGAAGGGUCGAUUGGUG | – | – | 0.0731 µM | 0.0742 µM |
| UACAUCAAUGAAGGAUAUCUAUAUCCAACAUGAGGAUCACCCAUGUUGAGGAUCACCCAUGUAAAGGAGAAGGUUAACAUAACU | – | – | 0.0394 µM | 0.034 µM |
| GCAGGUUAAGUCAGGAUAUACCUAUGGAUACAUAGGUAGAAGGGACAUGAGGAUCACCCAUGUGACUCGCCUGC | 0.0269 µM | 0.0958 µM | – | – |
| CCGGAAACGGGUAGCCUGACAUGAGGAUCACCCAUGUAAUCCGAGGAUAUGGAUCCUAAUUGGAUCCAGAAGGUGGCAGGCUAC | – | – | 0.463 µM | 0.127 µM |
| ACGGCAGUCAGAGGAUAUGGUUACAUGAGGAUCACCCAUGUCAAGGGUCUAAUUAGGUAUAACUACCAGAAGGCUGAAGGCCUA | 0.0645 µM | 0.102 µM | – | – |
| GUAGCAUACCGAGGAUAUUCAGGGCGUGGAUAUACAUGAGGAUCACCCAUGUGGCGGAAGCCUAGGGAGAAGGCGGGAUGCUAC | – | – | 0.0223 µM | 0.0155 µM |
| GCGUACUGAGGAUAUACAUGAGGAUCACCCAUGUUUCACAGCAUAUGUGAAGUUUUUUGUAGAAGGCAGUAUGC | 0.0296 µM | 0.163 µM | – | – |
| CUCGGACAUGAGGAUCACCCAUGUGAGGAUAUGGCGCGAUCGUCGAAAGACGAUAGCGCCAGAAGGCACAAAUG | 0.0654 µM | 0.195 µM | – | – |
| UGGUACUACGGAGGAUAUCAUGUGUAAACAUGAGGAUCACCCAUGUCGUACGAGAGUACGGAGAUUGAGAAGGCCGUAGUACCU | – | – | 0.0854 µM | 0.0167 µM |
| UGCUACGUUUCGUAGCAGUGUCAUCGAGAAGGCCCUGACAUGAGGAUCACCCAUGUUGUUACAUGGGAGGAUAUCGAUGAUACC | – | – | 0.0118 µM | 0.00525 µM |
| GUCCAACAUGAGGAUCACCCAUGUGAGGAUAUGCGAAUUUCAUCAAAAGAUGAAAUUUGCAGAAGGCACAGGAC | 0.0202 µM | 0.0328 µM | – | – |
| UGUCGUAGCAGAGGAUAUUACAUGAGGAUCACCCAUGUAUGAACCAAUAGCUGGAAACAGCAAUGUAAGAAGGCUGCUCCGACA | 0.0132 µM | 0.158 µM | – | – |
| GGUCGUCACAUAUACAUGAGGAUCACCCAUGUGAAAACACAUGAGGAUAUGGAUCCUAAUUGGAUCCAGAAGGCAUGGACGACC | – | – | 0.0421 µM | 0.00763 µM |
| GAAGUUCUCCAGAAGGCACAUGAGGAUCACCCAUGUAAAAGAGCCUUAAUGUGAGGAUAUGGAAGCUGCUUCAUAGAUGACAUA | 0.00661 µM | 0.0265 µM | – | – |
| UCAUAUAUACAAGGAUAUCAAUGAUUUGUAGAUCCUACAUGAGGAUCACCCAUGUUUUUAUAUUUUGAGAAGGUGUAGUGUCUU | – | – | 0.178 µM | 0.352 µM |
| UGAUAGGACAGAGGAUAUACGUAUAAAUAUCCUUACAUGAGGAUCACCCAUGUAGAAGGCUGUCCUAUCUAAGUCGGAAACGAC | 0.00596 µM | 0.0103 µM | – | – |
| GCUUGUGUUGAGGAUAUGCGCCGGCUCGCUGGCGCAGAAGGCGGCACAUGAGGAUCACCCAUGUCAGUUCGCGC | 0.019 µM | 0.157 µM | – | – |
| GAUUGACAUGAGGAUCACCCAUGUGAGGAUAUCGGCCGGACCUUGUUAGCUUCCACCGCGAGAAGGCACAUAGG | 0.0309 µM | 0.0416 µM | – | – |
| AUCAGCUCGUCAGGAUAUACGUCACUGCGUCAGCAGUGUGGUAAGAUUACAUGAGGAUCACCCAUGUAGAAGGGACGAGCUGAU | 0.00638 µM | 0.00859 µM | – | – |
| GAGCGAAAGCUCAAUGUCGAUAGCAGAAGGACACAUGAUAACAUGAAAACAUGAGGAUCACCCAUGUAGGAUAUGCUAUCGACU | 0.00857 µM | 0.0139 µM | – | – |
